A short description of series [1]: Drug uptake in human DU145 cells assessed as geometric mean fluorescence intensity after 1 hr by propidium iodine-staining based FACS analysis. It counts as ADME, cell-based. The note with it: du-145, 1 h. The method, boiled down: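 DU145 cells exposed 1 h to FITC-labelled peptide (10 µM) in serum-free RPMI, detached with trypsin:EDTA and pelleted, with no trypsin wash. Dead cells excluded by 2 min propidium iodide (10 µg/mL). Flow cytometry read 10 000 events/sample, and uptake was given as geometric mean fluorescence.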
On the technique in general: Flow cytometry measures light scatter and fluorescence of single cells or particles in a stream.

Series [2] can be described thus: Drug uptake in human DU145 cells assessed as geometric mean fluorescence intensity preincubated for 1 hr followed by trypsin washout for 5 mins by propidium iodine-staining based FACS analysis. It counts as ADME, cell-based. The note with it: du-145, 5 min. The method, boiled down: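 DU145 cells given FITC-labelled peptide (10 µM) for 1 h in serum-free RPMI, harvested by trypsin:EDTA, then washed twice with 0.05% trypsin for 5 min at 37 °C to strip membrane-bound peptide. Propidium iodide (10 µg/mL, 2 min) excluded damaged cells. 10 000 events/sample were read by flow cytometry as geometric mean fluorescence.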

For series [3], the target named is Furin (Homo sapiens, UniProt P09958). Nature of the series: Inhibition of recombinant human furin expressed in drosophila S2 cells using pyrGlu-Arg-Thr-Lys-Arg-7-amido-4-methylcoumarin as substrate after 60 mins by spectrofluorometry method. It counts as cell-based. The method in brief:
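Human recombinant purified furin at 2 units/100 µL (0.54 nM), in 100 mM HEPES pH 7.5, 1 mM CaCl2, 1 mM β-mercaptoethanol, 1.8 mg/mL BSA. His-containing peptides run instead in 20 mM BisTris pH 6.5 with the same additives. Substrate 100 µM, KM 5.04 µM. Inhibitor 1 nM to 10 µM; 60 min at 37°C. Fluorescence ex 370 / em 460 nm. Ki by Morrison equation; triplicate experiments, mean ± SD.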

The target in series [4] is T1, Proprotein convertase subtilisin/kexin type 6 (Homo sapiens, UniProt P29122).
T1 sequence (P29122 whole entry): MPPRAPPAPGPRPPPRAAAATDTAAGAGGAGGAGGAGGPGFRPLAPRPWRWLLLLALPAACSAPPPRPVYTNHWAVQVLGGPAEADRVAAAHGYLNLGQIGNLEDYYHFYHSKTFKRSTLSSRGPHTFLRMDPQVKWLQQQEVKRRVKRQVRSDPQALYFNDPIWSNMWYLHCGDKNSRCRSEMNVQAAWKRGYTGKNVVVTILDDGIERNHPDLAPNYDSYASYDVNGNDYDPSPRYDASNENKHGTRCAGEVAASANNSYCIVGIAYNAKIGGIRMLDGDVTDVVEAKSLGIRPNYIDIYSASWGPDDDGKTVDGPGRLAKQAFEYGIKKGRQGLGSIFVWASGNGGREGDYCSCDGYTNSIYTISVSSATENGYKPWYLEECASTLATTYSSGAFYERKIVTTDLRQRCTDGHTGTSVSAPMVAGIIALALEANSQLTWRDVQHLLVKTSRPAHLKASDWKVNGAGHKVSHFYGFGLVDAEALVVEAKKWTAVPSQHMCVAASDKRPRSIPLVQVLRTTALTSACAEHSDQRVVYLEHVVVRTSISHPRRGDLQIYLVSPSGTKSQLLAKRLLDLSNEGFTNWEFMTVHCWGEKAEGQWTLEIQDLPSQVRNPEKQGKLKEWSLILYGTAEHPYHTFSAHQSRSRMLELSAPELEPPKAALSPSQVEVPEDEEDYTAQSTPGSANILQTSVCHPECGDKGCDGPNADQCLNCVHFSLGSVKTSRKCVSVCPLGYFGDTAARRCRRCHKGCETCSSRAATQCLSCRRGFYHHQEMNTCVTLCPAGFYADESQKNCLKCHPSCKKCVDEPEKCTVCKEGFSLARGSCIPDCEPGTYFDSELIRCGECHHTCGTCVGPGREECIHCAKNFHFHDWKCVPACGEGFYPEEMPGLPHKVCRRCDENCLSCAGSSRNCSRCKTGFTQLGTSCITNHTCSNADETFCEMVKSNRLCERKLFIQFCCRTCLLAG
Nature of the series: Inhibition of recombinant human PACE4 expressed in drosophila S2 cells using pyrGlu-Arg-Thr-Lys-Arg-7-amido-4-methylcoumarin as substrate after 60 mins by spectrofluorometry method. In kind it is cell-based. The method, boiled down: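 Human recombinant purified PACE4 at 2 units/100 µL (20.18 nM), in 20 mM BisTris pH 6.5, 1 mM CaCl2, 1.8 mg/mL BSA. Substrate 100 µM, KM 4.035 µM. Inhibitor 1 nM to 10 µM; 60 min at 37°C. Fluorescence ex 370 / em 460 nm. Ki by Morrison tight-binding equation; three independent experiments, mean ± SD.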

The test system of series [5] is DU-145. Nature of the series: Antiproliferative activity against human DU145 cells assessed as reduction in metabolic activity after 72 hrs by MTT assay. It counts as functional, cell-based. The note with it: DU-145, 72 h. The method, boiled down:
(§1)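 Cells kept at 37°C, 5% CO2 in RPMI 1640 (DU145 with 5% FBS, 1500 cells/well; LNCaP with 10% FBS, 2500 cells/well) on poly-L-lysine coated plates. Peptides added 24 h after plating in fresh serum medium at 0, 1, 10, 25, 50, 75, 100, 250 µM for 72 h. MTT 1 mg/mL final for 4 h; formazan dissolved in 2-propanol HCl. Signal normalised to water vehicle; IC50 from dose-response curves.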
For orientation: Formazan colour is commonly taken as a measure of viable cells.

Series [6] relates to LNCaP. Briefly: Antiproliferative activity against human LNCAP cells assessed as reduction in metabolic activity after 72 hrs by MTT assay. In kind it is functional, cell-based. The method in brief: as §1
The species named for series [7] is Homo sapiens. Nature of the series: Selectivity index, ratio of Ki for recombinant human furin expressed in drosophila S2 cells to Ki for recombinant human PACE4 expressed in drosophila S2 cells. In kind it is cell-based. The method in brief: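 Ratio Ki(furin)/Ki(PACE4). […] PACE4 buffer was BisTris pH 6.5; furin buffer was HEPES pH 7.5, or BisTris pH 6.5 for His peptides. Ki fitted by Morrison equation from three independent experiments.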

SMILES strings stand for the structures. pIC50, pKi: −log10 of the molar value. Peptide text beside a SMILES is read from it. * marks the point of attachment. FITC = O=C1OC2(c3ccc(O)cc3Oc3cc(O)ccc32)c2ccc(NC(=S)*)cc21; NH(4-amidinobenzyl) = N=C(N)c1ccc(CN*)cc1; βAla = NCCC(=O)O

Chain of Furin (P09958 whole entry): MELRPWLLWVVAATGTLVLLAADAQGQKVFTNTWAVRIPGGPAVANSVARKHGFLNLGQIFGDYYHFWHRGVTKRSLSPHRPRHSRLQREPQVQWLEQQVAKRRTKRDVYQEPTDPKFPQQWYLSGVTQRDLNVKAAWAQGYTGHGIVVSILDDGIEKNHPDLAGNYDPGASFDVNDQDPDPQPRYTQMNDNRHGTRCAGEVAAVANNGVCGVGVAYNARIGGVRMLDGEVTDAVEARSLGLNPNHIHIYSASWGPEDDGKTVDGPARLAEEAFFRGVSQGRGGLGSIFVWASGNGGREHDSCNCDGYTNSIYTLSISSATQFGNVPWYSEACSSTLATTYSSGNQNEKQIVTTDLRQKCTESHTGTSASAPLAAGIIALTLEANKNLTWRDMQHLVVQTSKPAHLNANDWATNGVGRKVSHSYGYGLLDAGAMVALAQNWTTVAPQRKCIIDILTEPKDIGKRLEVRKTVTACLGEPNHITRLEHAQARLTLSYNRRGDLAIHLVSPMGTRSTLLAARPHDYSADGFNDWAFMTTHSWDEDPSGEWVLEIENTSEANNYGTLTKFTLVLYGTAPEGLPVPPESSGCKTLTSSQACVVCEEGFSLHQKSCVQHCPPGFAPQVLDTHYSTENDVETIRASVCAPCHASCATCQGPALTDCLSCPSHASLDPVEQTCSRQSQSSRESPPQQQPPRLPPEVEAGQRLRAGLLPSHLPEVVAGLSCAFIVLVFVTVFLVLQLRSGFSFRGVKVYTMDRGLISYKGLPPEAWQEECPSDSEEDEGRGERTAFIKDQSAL

`CC[C@H](C)[C@H](NC(=O)[C@H](CC(C)C)NC(=O)[C@H](CC(C)C)NC(=O)[C@H](CC(C)C)NC(=O)CCNC(=S)Nc1ccc2c(c1)C(=O)OC21c2ccc(O)cc2Oc2cc(O)ccc21)C(=O)N[C@@H](CCCNC(=N)N)C(=O)N[C@H](C(=O)N[C@@H](CCCCN)C(=O)NCc1ccc(C(=N)N)cc1)C(C)C` ({FITC-βAla}-LLLIRVK-{NH(4-amidinobenzyl)}): the Flu intensity in series [1] is 87.66; in series [2], 99.26.

For `CC(C)C[C@H](NC(=O)CCNC(=S)Nc1ccc2c(c1)C(=O)OC21c2ccc(O)cc2Oc2cc(O)ccc21)C(=O)N[C@@H](CC(C)C)C(=O)N[C@@H](CC(C)C)C(=O)N[C@@H](CCCNC(=N)N)C(=O)N[C@@H](CCCNC(=N)N)C(=O)N[C@H](C(=O)N[C@@H](CCCCN)C(=O)NCc1ccc(C(=N)N)cc1)C(C)C` ({FITC-βAla}-LLLRRVK-{NH(4-amidinobenzyl)}), the Flu intensity is given as 12.6 in series [1] and 2.73 in series [2].

`CC(C)C[C@H](NC(=O)CCNC(=S)Nc1ccc2c(c1)C(=O)OC21c2ccc(O)cc2Oc2cc(O)ccc21)C(=O)N[C@@H](CC(C)C)C(=O)N[C@@H](CC(C)C)C(=O)N[C@@H](CC(C)C)C(=O)N[C@@H](CCCNC(=N)N)C(=O)N[C@H](C(=O)N[C@@H](CCCCN)C(=O)NCc1ccc(C(=N)N)cc1)C(C)C` ({FITC-βAla}-LLLLRVK-{NH(4-amidinobenzyl)}): the Flu intensity stood at 46.61 in series [1] and 47.45 in series [2].

On to `CC(=O)N[C@@H](CC(C)C)C(=O)N[C@@H](CC(C)C)C(=O)N[C@@H](CC(C)C)C(=O)N[C@@H](Cc1ccccc1)C(=O)N[C@@H](CCCNC(=N)N)C(=O)N[C@H](C(=O)N[C@@H](CCCCN)C(=O)NCc1ccc(C(=N)N)cc1)C(C)C` (Ac-LLLFRVK-{NH(4-amidinobenzyl)}), for which the pKi in series [3] is 8.22; in series [4] it was 8.40. For the same molecule, the pIC50 in series [5] was 4.40; in series [6] it was 4.30. The Ratio Ki in series [7] worked out at 1.5.

Regarding `CC[C@H](C)[C@H](NC(C)=O)C(=O)N[C@@H](CC(C)C)C(=O)N[C@@H](CC(C)C)C(=O)N[C@@H](CC(C)C)C(=O)N[C@@H](CCCNC(=N)N)C(=O)N[C@H](C(=O)N[C@@H](CCCCN)C(=O)NCc1ccc(C(=N)N)cc1)C(C)C` (Ac-ILLLRVK-{NH(4-amidinobenzyl)}), the pKi in series [3] and in series [4] was 8.30 throughout. Moreover, the pIC50 in series [5] is 4.57; in series [6], 4.40. In series [7], the Ratio Ki came to 1.

Regarding `CC(=O)N[C@@H](CCC(=O)O)C(=O)N[C@@H](CC(C)C)C(=O)N[C@@H](CC(C)C)C(=O)N[C@@H](CC(C)C)C(=O)N[C@@H](CCCNC(=N)N)C(=O)N[C@H](C(=O)N[C@@H](CCCCN)C(=O)NCc1ccc(C(=N)N)cc1)C(C)C` (Ac-ELLLRVK-{NH(4-amidinobenzyl)}), the results for the pKi in series [3] and in series [4] were 8.15 and 8.10, respectively. Also, the pIC50 is 3.82 in series [5] and 3.92 in series [6]. Further, the Ratio Ki in series [7] amounted to 0.9.

For the molecule `CC(=O)N[C@@H](CC(C)C)C(=O)N[C@@H](CC(C)C)C(=O)N[C@@H](CC(C)C)C(=O)N[C@@H](CCC(N)=O)C(=O)N[C@@H](CCCNC(=N)N)C(=O)N[C@H](C(=O)N[C@@H](CCCCN)C(=O)NCc1ccc(C(=N)N)cc1)C(C)C` (Ac-LLLQRVK-{NH(4-amidinobenzyl)}), the pKi is 8.40 in series [3] and 8.30 in series [4]. Further, the results for the pIC50 in series [5] and in series [6] were 4.92 and 4.59, respectively. Moreover, the Ratio Ki in series [7] was found to be 0.8.

Turning to `CC[C@H](C)[C@H](NC(=O)[C@H](CC(C)C)NC(=O)[C@H](CC(C)C)NC(C)=O)C(=O)N[C@@H](CC(C)C)C(=O)N[C@@H](CCCNC(=N)N)C(=O)N[C@H](C(=O)N[C@@H](CCCCN)C(=O)NCc1ccc(C(=N)N)cc1)C(C)C` (Ac-LLILRVK-{NH(4-amidinobenzyl)}), the pKi in series [3] was 7.52; in series [4] it was 8.00. For the same molecule, the figures for the pIC50 in series [5] and in series [6] were 4.49 and 4.10, respectively. In addition, in series [7], the Ratio Ki amounted to 3.

For `CC(=O)N[C@@H](CO)C(=O)N[C@@H](CC(C)C)C(=O)N[C@@H](CC(C)C)C(=O)N[C@@H](CC(C)C)C(=O)N[C@@H](CCCNC(=N)N)C(=O)N[C@H](C(=O)N[C@@H](CCCCN)C(=O)NCc1ccc(C(=N)N)cc1)C(C)C` (Ac-SLLLRVK-{NH(4-amidinobenzyl)}), the pKi in series [3] is 8.40; in series [4] it was 8.22. For the same molecule, the results for the pIC50 in series [5] and in series [6] were 4.00 and under 3.60, respectively. Also, the Ratio Ki in series [7] turned out to be 0.7.

`CC(=O)N[C@@H](CC(C)C)C(=O)N[C@@H](CC(C)C)C(=O)N[C@@H](Cc1ccccc1)C(=O)N[C@@H](CC(C)C)C(=O)N[C@@H](CCCNC(=N)N)C(=O)N[C@H](C(=O)N[C@@H](CCCCN)C(=O)NCc1ccc(C(=N)N)cc1)C(C)C` (Ac-LLFLRVK-{NH(4-amidinobenzyl)}): the pKi in series [3] was 8.30; in series [4], 7.80. Moreover, the pIC50 in series [5] is 4.42; in series [6], 4.40. In series [7], the Ratio Ki stood at 0.3.

As a reminder, the pKi is −log10 of the Ki, conventionally taken in molar units. The term pIC50 denotes the IC50 on a negative log10 scale, so that one unit is a factor of ten.

Source of the values: ChEMBL document CHEMBL4049407, “Positional Scanning Identifies the Molecular Determinants of a High Affinity Multi-Leucine Inhibitor for Furin and PACE4” (J Med Chem, 2017).
